ChEMBL document CHEMBL4715736, “Identification of anticancer agents based on the thieno[2,3-b]pyridine and 1H-pyrazole molecular scaffolds” (2016)

Legend:
Type in all cases: functional
[1] = test system: HCC 2998; test: Growth inhibition of human HCC 2998 cells assessed as cell growth at 0.01 uM incubated for 48 hrs by sulforhodamine B assay relative to control; details: read-out: Activity
Method in brief: (§1)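 NCI Developmental Therapeutics Program NCI60 panel. Compounds that were active in the 10 µM one-dose screen went on to dose–response testing. Growth at each concentration is expressed relative to untreated control (100%). GI50 (concentration giving 50% of maximal inhibition of proliferation) and TGI (concentration giving total growth inhibition) were derived from the curves.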

[2] = test system: HCC 2998; test: Growth inhibition of human HCC 2998 cells incubated for 48 hrs by sulforhodamine B assay; details: for CC50: read-out: LC50 (the source's name)
[3] = test system: DU-145; test: Growth inhibition of human DU-145 cells assessed as cell growth at 0.1 uM incubated for 48 hrs by sulforhodamine B assay relative to control; details: read-out: Activity; method in brief: as §1
[4] = test system: CCRF-CEM; test: Growth inhibition of human CCRF-CEM cells assessed as cell growth at 0.01 uM incubated for 48 hrs by sulforhodamine B assay relative to control; details: read-out: Activity; method in brief: as §1
[5] = test system: CCRF-CEM; test: Growth inhibition of human CCRF-CEM cells assessed as cell growth at 1 uM incubated for 48 hrs by sulforhodamine B assay relative to control; details: read-out: Activity; method in brief: as §1
[6] = test system: COLO 205; test: Growth inhibition of human COLO 205 cells assessed as cell growth at 0.01 uM incubated for 48 hrs by sulforhodamine B assay relative to control; details: read-out: Activity; method in brief: as §1
[7] = test system: SK-MEL-2; test: Growth inhibition of human SK-MEL-2 cells assessed as cell growth at 100 uM incubated for 48 hrs by sulforhodamine B assay relative to control; details: read-out: Activity
[8] = test system: HOP-92; test: Growth inhibition of human HOP-92 cells assessed as cell growth at 1 uM incubated for 48 hrs by sulforhodamine B assay relative to control; details: read-out: Activity
[9] = test system: NCI-H322M; test: Growth inhibition of human NCI-H322M cells assessed as cell growth at 0.01 uM incubated for 48 hrs by sulforhodamine B assay relative to control; details: read-out: Activity
[10] = test system: SW-620; test: Growth inhibition of human SW-620 cells incubated for 48 hrs by sulforhodamine B assay
Method in brief: (§2)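 NCI DTP 60-line human tumour panel. Dose-response curves were run only for ligands active in the initial 10 µM screen. GI50 (concentration giving 50% of maximal inhibition of proliferation) and TGI (concentration giving total growth inhibition) were derived from these curves.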

[11] = test system: MDA-MB-468; test: Growth inhibition of human MDA-MB-468 cells assessed as cell growth at 0.1 uM incubated for 48 hrs by sulforhodamine B assay relative to control; details: read-out: Activity
[12] = test system: MCF7; test: Growth inhibition of human MCF7 cells assessed as cell growth at 0.1 uM incubated for 48 hrs by sulforhodamine B assay relative to control; details: read-out: Activity
[13] = test system: DU-145; test: Growth inhibition of human DU-145 cells assessed as cell growth at 1 uM incubated for 48 hrs by sulforhodamine B assay relative to control; details: read-out: Activity; method in brief: as §1
[14] = test system: SK-MEL-2; test: Growth inhibition of human SK-MEL-2 cells assessed as cell growth at 1 uM incubated for 48 hrs by sulforhodamine B assay relative to control; details: read-out: Activity
[15] = test system: T47D; test: Growth inhibition of human T47D cells assessed as cell growth at 0.01 uM incubated for 48 hrs by sulforhodamine B assay relative to control; details: read-out: Activity
[16] = test system: NCI-H522; test: Growth inhibition of human NCI-H522 cells assessed as cell growth at 0.01 uM incubated for 48 hrs by sulforhodamine B assay relative to control; details: read-out: Activity
[17] = test system: IGROV-1; test: Growth inhibition of human IGROV-1 cells assessed as cell growth at 0.01 uM incubated for 48 hrs by sulforhodamine B assay relative to control; details: read-out: Activity
[18] = test system: SK-MEL-28; test: Growth inhibition of human SK-MEL-28 cells assessed as cell growth at 0.1 uM incubated for 48 hrs by sulforhodamine B assay relative to control; details: read-out: Activity
[19] = test system: SR; test: Growth inhibition of human SR cells assessed as cell growth at 100 uM incubated for 48 hrs by sulforhodamine B assay relative to control; details: read-out: Activity
[20] = test system: RXF 393; test: Growth inhibition of human RXF 393 cells assessed as cell growth at 100 uM incubated for 48 hrs by sulforhodamine B assay relative to control; details: read-out: Activity
[21] = test system: SNB-19; test: Growth inhibition of human SNB-19 cells incubated for 48 hrs by sulforhodamine B assay; method in brief: as §2
[22] = test system: HOP-62; test: Growth inhibition of human HOP-62 cells assessed as cell growth at 100 uM incubated for 48 hrs by sulforhodamine B assay relative to control; details: read-out: Activity
[23] = test system: K562; test: Growth inhibition of human K562 cells assessed as cell growth at 0.01 uM incubated for 48 hrs by sulforhodamine B assay relative to control; details: read-out: Activity
[24] = test system: SF-268; test: Growth inhibition of human SF-268 cells assessed as cell growth at 100 uM incubated for 48 hrs by sulforhodamine B assay relative to control; details: read-out: Activity
[25] = test system: HOP-92; test: Growth inhibition of human HOP-92 cells assessed as cell growth at 100 uM incubated for 48 hrs by sulforhodamine B assay relative to control; details: read-out: Activity
[26] = test system: KM12; test: Growth inhibition of human KM12 cells assessed as cell growth at 0.01 uM incubated for 48 hrs by sulforhodamine B assay relative to control; details: read-out: Activity
[27] = test system: CAKI-1; test: Growth inhibition of human CAKI-1 cells assessed as cell growth at 0.1 uM incubated for 48 hrs by sulforhodamine B assay relative to control; details: read-out: Activity; method in brief: as §1
[28] = test system: BT-549; test: Growth inhibition of human BT-549 cells assessed as cell growth at 0.01 uM incubated for 48 hrs by sulforhodamine B assay relative to control; details: read-out: Activity
[29] = test system: T47D; test: Growth inhibition of human T47D cells incubated for 48 hrs by sulforhodamine B assay; details: for CC50: read-out: LC50 (the source's name); method in brief: as §2
[30] = test system: SN12C; test: Growth inhibition of human SN12C cells assessed as cell growth at 0.01 uM incubated for 48 hrs by sulforhodamine B assay relative to control; details: read-out: Activity
[31] = test system: MDA-MB-435; test: Growth inhibition of human MDA-MB-435 cells incubated for 48 hrs by sulforhodamine B assay; details: for CC50: read-out: LC50 (the source's name)
Method in brief: (§3)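 NCI60 panel at the NCI Developmental Therapeutics Program. Only compounds active in the 10 µM screen went to dose-response testing. GI50, the concentration giving 50% of maximal inhibition of proliferation, and TGI, the concentration giving total growth inhibition, were derived from the dose-response curves.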

[32] = test system: Hs-578T; test: Growth inhibition of human Hs-578T cells assessed as cell growth at 100 uM incubated for 48 hrs by sulforhodamine B assay relative to control; details: read-out: Activity
[33] = test system: HT-29; test: Growth inhibition of human HT-29 cells incubated for 48 hrs by sulforhodamine B assay; method in brief: as §3
[34] = test system: LOX IMVI; test: Growth inhibition of human LOX IMVI cells assessed as cell growth at 0.01 uM incubated for 48 hrs by sulforhodamine B assay relative to control; details: read-out: Activity
[35] = test system: NCI-H23; test: Growth inhibition of human NCI-H23 cells incubated for 48 hrs by sulforhodamine B assay; method in brief: as §3

Cc1ccc(NC(=O)c2sc3nc4c(cc3c2N)C(=O)CCC4)cc1C
growth at 0.01 µM [1]: 99% | GI50 [2]: 1400 nM | TGI [2]: > 100000 nM | CC50 [2]: > 100000 nM | growth at 0.1 µM [3]: 101% | growth at 0.01 µM [4]: 94% | growth at 1 µM [5]: 7% | growth at 0.01 µM [6]: 101% | growth at 100 µM [7]: 18% | growth at 1 µM [8]: 29% | growth at 0.01 µM [9]: 93% | GI50 [10]: 400 nM | LC50 (concentration killing 50% of cells) [10]: > 100000 nM | TGI [10]: > 100000 nM | growth at 0.1 µM [11]: 83% | growth at 0.1 µM [12]: 86% | growth at 1 µM [13]: 35% | growth at 1 µM [14]: 22% | growth at 0.01 µM [15]: 98% | growth at 0.01 µM [16]: 100% | growth at 0.01 µM [17]: 104% | growth at 0.1 µM [18]: 87% | growth at 100 µM [19]: -14% | growth at 100 µM [20]: 14% | GI50 [21]: 558 nM | LC50 [21]: > 100000 nM | TGI [21]: > 100000 nM | growth at 100 µM [22]: 28% | growth at 0.01 µM [23]: 114% | growth at 100 µM [24]: 14% | growth at 100 µM [25]: 2% | growth at 0.01 µM [26]: 98% | growth at 0.1 µM [27]: 91% | growth at 0.01 µM [28]: 107% | GI50 [29]: 444 nM | TGI [29]: ≥ 100000 nM | CC50 [29]: > 100000 nM | growth at 0.01 µM [30]: 94% | GI50 [31]: 121 nM | TGI [31]: 322 nM | growth at 100 µM [32]: 17% | GI50 [33]: 399 nM | LC50 [33]: > 100000 nM | TGI [33]: ≥ 100000 nM | growth at 0.01 µM [34]: 97%

Cc1cccc(NC(=O)c2sc3nc4c(cc3c2N)C(=O)CCC4)c1
growth at 0.01 µM [1]: 97% | GI50 [2]: 383 nM | TGI [2]: > 100000 nM | CC50 [2]: > 100000 nM | growth at 0.1 µM [3]: 89% | growth at 0.01 µM [4]: 96% | growth at 1 µM [5]: 31% | growth at 0.01 µM [6]: 92% | growth at 100 µM [7]: -74% | growth at 1 µM [8]: 50% | growth at 0.01 µM [9]: 97% | GI50 [10]: 193 nM | LC50 (concentration killing 50% of cells) [10]: > 100000 nM | TGI [10]: ≥ 100000 nM | growth at 0.1 µM [11]: 45% | growth at 0.1 µM [12]: 56% | growth at 1 µM [13]: 3% | growth at 1 µM [14]: 17% | growth at 0.01 µM [15]: 79% | growth at 0.01 µM [16]: 84% | growth at 0.01 µM [17]: 100% | GI50 [35]: 481 nM | LC50 (50% lethal concentration) [35]: > 100000 nM | TGI [35]: ≥ 100000 nM | growth at 0.1 µM [18]: 66% | growth at 100 µM [20]: 5% | GI50 [21]: 403 nM | LC50 [21]: > 100000 nM | TGI [21]: > 100000 nM | growth at 100 µM [22]: 1% | growth at 0.01 µM [23]: 97% | growth at 100 µM [24]: -12% | growth at 100 µM [25]: -40% | growth at 0.01 µM [26]: 95% | growth at 0.1 µM [27]: 73% | growth at 0.01 µM [28]: 87% | TGI [29]: > 100000 nM | CC50 [29]: > 100000 nM | growth at 0.01 µM [30]: 95% | GI50 [31]: 29.7 nM | TGI [31]: 115 nM | CC50 [31]: 681 nM | growth at 100 µM [32]: -48% | GI50 [33]: 199 nM | LC50 [33]: ≥ 100000 nM | TGI [33]: ≥ 100000 nM | growth at 0.01 µM [34]: 97%

CCc1cccc(C)c1NC(=O)c1sc2nc3c(cc2c1N)C(=O)CCC3
growth at 0.01 µM [1]: 99% | GI50 [2]: 1330 nM | TGI [2]: > 100000 nM | CC50 [2]: > 100000 nM | growth at 0.1 µM [3]: 102% | growth at 0.01 µM [4]: 97% | growth at 1 µM [5]: 16% | growth at 0.01 µM [6]: 96% | growth at 1 µM [8]: 39% | growth at 0.01 µM [9]: 91% | GI50 [10]: 359 nM | LC50 (concentration killing 50% of cells) [10]: > 100000 nM | TGI [10]: > 100000 nM | growth at 0.1 µM [11]: 91% | growth at 0.1 µM [12]: 90% | growth at 1 µM [13]: 21% | growth at 0.01 µM [15]: 97% | growth at 0.01 µM [17]: 101% | GI50 [35]: 733 nM | LC50 (50% lethal concentration) [35]: > 100000 nM | TGI [35]: > 100000 nM | growth at 0.1 µM [18]: 91% | growth at 100 µM [19]: -18% | growth at 100 µM [20]: 5% | GI50 [21]: 870 nM | LC50 [21]: > 100000 nM | TGI [21]: > 100000 nM | growth at 100 µM [22]: 28% | growth at 0.01 µM [23]: 92% | growth at 100 µM [24]: 5% | growth at 100 µM [25]: -7% | growth at 0.01 µM [26]: 96% | growth at 0.1 µM [27]: 91% | GI50 [29]: 517 nM | TGI [29]: ≥ 100000 nM | CC50 [29]: > 100000 nM | growth at 0.01 µM [30]: 97% | GI50 [31]: 148 nM | CC50 [31]: > 100000 nM | growth at 100 µM [32]: 17% | growth at 0.01 µM [34]: 95%
